KCNQ1 inh = inhibitors of human KCNQ1 potassium channel. P51787. CHO-K1 KCNQ1, FluxOR thallium flux fluorescence; active compounds read high. B-score at 10 µM. 310,000 tested, 1.3% active;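 active = compounds whose thallium flux B-score, printed positive for inhibition, exceeds three library SD while starting fluorescence stays within three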;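 also: channel opened by potassium depolarization with thallium stimulus after 20 min compound exposure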
Target sequence (P51787 whole entry, looked up): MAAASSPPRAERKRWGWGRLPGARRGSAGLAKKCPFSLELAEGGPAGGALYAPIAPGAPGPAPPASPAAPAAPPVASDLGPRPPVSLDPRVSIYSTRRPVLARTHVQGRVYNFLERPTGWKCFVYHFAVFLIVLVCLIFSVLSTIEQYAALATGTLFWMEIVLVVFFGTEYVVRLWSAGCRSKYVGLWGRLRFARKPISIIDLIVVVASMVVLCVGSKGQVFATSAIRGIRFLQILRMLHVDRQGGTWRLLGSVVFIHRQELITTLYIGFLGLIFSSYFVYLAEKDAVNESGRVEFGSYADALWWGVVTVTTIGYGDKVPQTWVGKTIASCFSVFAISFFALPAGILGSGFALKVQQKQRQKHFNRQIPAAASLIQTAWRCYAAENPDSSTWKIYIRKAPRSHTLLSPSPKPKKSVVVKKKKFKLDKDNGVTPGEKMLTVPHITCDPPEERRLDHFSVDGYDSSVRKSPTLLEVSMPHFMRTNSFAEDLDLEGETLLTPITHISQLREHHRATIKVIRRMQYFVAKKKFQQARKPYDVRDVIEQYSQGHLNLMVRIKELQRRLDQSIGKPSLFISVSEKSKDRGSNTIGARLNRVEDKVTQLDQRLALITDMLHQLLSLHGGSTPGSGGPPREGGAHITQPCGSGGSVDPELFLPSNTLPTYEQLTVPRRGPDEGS
KCNK9 inh = human KCNK9 channel inhibition. Q9NPC2. B-score at 10 µM. AID 488922. 310,000 tested, 1.2% active. HEK293 KCNK9, FluxOR thallium flux fluorescence; active compounds read low;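 active = ratio B-score over 3 SD below the library mean, with starting fluorescence within 5 SD of its mean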;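 also: negative B-score means less thallium flux so channel inhibition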
Kir21 block = inhibitors of mouse Kir2.1 inward-rectifier potassium channel. P35561. HEK293-Kir2.1, FluxOR thallium flux fluorescence; active compounds read low. B-score at 10 µM. 310,000 tested, 0.85% active. AID 1672;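 active = fluorescence ratio B-score at or below minus 3 SD of library scores, with starting-brightness B-score within 2 SD, cut at about -4.2 in these data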;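 also: channel flux triggered by added potassium and thallium sulfate stimulus; B-score of peak minus minimum fluorescence over baseline after thallium stimulus; more negative B-score means stronger Kir2.1 block with less thallium influx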
hERG protect = shields human hERG channel from block by proarrhythmic agents. Q12809. CHO-hERG, FluxOR thallium flux, dofetilide IC70 present. activation (rescue from dofetilide block), less the hit threshold, % at 10 µM. 310,000 tested, 0.51% active. AID 1511;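 active = activation above the mean of controls blocked by dofetilide plus 5 SD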;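 also: thallium influx through hERG after potassium depolarization seen as dye fluorescence rise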
KCNQ1 act = human KCNQ1 channel potentiation or activation | P51787 | CHO-K1 KCNQ1, thallium flux FluxOR fluorescence; active compounds read high | B-score at 10 µM | 310,000 tested, 0.35% active | AID 2648;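 active = fluorescence ratio B-score, a plate-corrected score, at least three library SD, with initial intensity B-score within 5 SD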
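Medium – assay buffer, equal DMSO in all wells · Material – CHO-K1 cell line with stable KCNQ1 potassium channel expression · Signal – kinetic FluxOR thallium fluorescence, 10-s 1-Hz baseline, 110-s post-stimulus read · Compound – single concentration per compound, DMSO matched to controls · Schedule – 37 °C overnight plating, 90-min dark dye load, 20-min compound pretreatment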
KCNK3 inh = human KCNK3 channel inhibition, primary screen. O14649. CHO-KCNK3 thallium flux, FluxOR fluorescence; active compounds read low. B-score at 10 µM. 340,000 tested, 0.84% active. AID 602410;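 active = B-score under library mean minus 4 SD, starting fluorescence ratio at most library mean plus 5 SD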;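 also: more negative B-score means stronger inhibition of thallium flux through KCNK3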
Hits are given with their value; i = inactive; nt = no result given; ! = a repeat was not active. Most compounds without a hit are left out; they make up all but 3.8% or so of the library.

SMILES	KCNQ1 inh	KCNK9 inh	Kir21 block	hERG protect	KCNQ1 act	KCNK3 inh
O=C(COc1ccc2c3c(c(=O)oc2c1)CCC3)N[C@@H](Cc1ccccc1)C(=O)O	i	i	i	5.3	i	i
Cc1ccc(C)c(N2CCN(C(=O)CCc3nc(-c4ccccc4C)no3)CC2)c1	nt	nt	nt	nt	nt	-9.21
O=[N+]([O-])c1cc(Cl)cc(/C=N/NC(=S)Nc2ccc(S(=O)(=O)N3CCOCC3)cc2)c1O	8	i	i	i	i	i
CN(C)CCOc1ccc2c(c1)Sc1ccccc1CC2=O	i	i	-5.2	i	i	i
CN(CC(=O)Nc1cccc(F)c1)C(=O)c1ccccc1OCCOc1ccccc1	i	i	i	i	i	i
CCOCCCNC(=O)c1cn(CC)c2ccc(S(=O)(=O)N(C)C3CCCCC3)cc2c1=O	7	i	i	i	i	i
Cc1ccc2nc3c(c(Nc4ccc5c(c4)OCCO5)c2c1)CCC3	i	i	-5.63	i	i	i
C=CCc1ccccc1OCC(O)CN1CCN(Cc2ccc3c(c2)OCO3)CC1 (stereo not given)	i	i	-4.6!	i	i	i
Cc1cc(C)cc(CSCC(=O)NN=C2CCCCCC2)c1	i	i	-10.3	i	i	i
Cc1nc2sccn2c1-c1csc(NCc2ccccc2)n1	6	i	i	i	i	i
Clc1nssc1=Nc1ccc(Br)cc1	i	i	i	i	i	i
CC(=O)N1CCCc2cc(S(=O)(=O)N3CCCC(C)C3)ccc21 (stereo not given)	i	i	i	i	i	i
COc1ccc(Nc2c3c(nc4ccccc24)CCCC3)cc1OC	i	i	i	i	i	i
O=C(c1ccco1)N1CCCC(c2nc3c(nnn3Cc3ccc(Cl)cc3Cl)c(=O)[nH]2)C1 (stereo not given)	i	i	i	i	i	i
CCc1ccc(-n2cnc3cc(C(=O)NCC(OC)OC)ccc32)cc1	i	i	i	i	i	i
COCCN1C(=O)C(=O)/C(=C(/O)c2ccc(S(=O)(=O)N3CCOCC3)cc2)C1c1cccc(OC)c1 (stereo not given)	i	i	i	i	i	i
O=C(Nc1ncc(Cc2ccccc2)s1)c1cccs1	i	i	i	i	i	i
N#Cc1cc(-c2ccc(Cl)cc2)cn(Cc2c(Cl)cccc2Cl)c1=O	i	i	i	i	i	i
O=C1C=CC(=O)C(C2=C3C(=O)N(CCc4ccccc4)CC(=O)N3CCC2)=C1	i	i	-7	i	i	nt
Cc1cc(C)n(-c2nc3ccccc3n3cnnc23)n1	i	i	i	i	i	i
CCOc1ccc(NC(=O)CN(C)C(=O)COc2cccc3c2OC(C)(C)C3)cc1OCC	nt	nt	nt	nt	nt	i
S=C(Nc1cccc(Cl)c1)Nc1ccccc1Oc1ccccc1	8	i	i	i	i	i
CN(C)C(CNC(=O)c1ccc(-c2ccccc2)cc1)c1ccccc1 (stereo not given)	6	i	i	i	i	i
COc1ccc(NC(=O)C(=O)NNC(=O)C(C)Oc2ccc(Cl)cc2Cl)cc1 (stereo not given)	i	i	i	35	108	i
Cc1ccc(N2CCN(C(=O)Nc3cccc([N+](=O)[O-])c3)CC2C)cc1 (stereo not given)	6	i	i	i	i	i
SMILES	KCNQ1 inh	KCNK9 inh	Kir21 block	hERG protect	KCNQ1 act	KCNK3 inh
CCN(CC(=O)NCc1ccc(Cl)cc1)C(=O)CSc1ccc(F)cc1	i	i	-4.47	i	i	i
c1ccc(Nc2c3c(nc4ccccc24)CCC3)cc1	i	i	-4.9	i	i	i
O=[N+]([O-])c1ccc(N=Nc2c(Cl)cc(O)cc2Cl)cc1	8	i	-6.9	i	i	i
COc1ccc(-c2c(C(F)(F)F)nn(C)c2NC(C)=O)cc1	i	i	i	i	i	i
CCOCCCNC(=O)c1cc2c(s1)-c1ccccc1SC2	i	i	i	i	i	i
CCCCNC(=O)[C@@](CC)(ONc1ccccc1C(F)(F)F)c1cccc2ccccc12	nt	nt	nt	nt	nt	i
NS(=O)(=O)c1ccc(N=Nc2c[nH]c(=O)c(O)c2)cc1	i	i	i	i	i	i
Cc1csc(N2C(=O)C3C4CCC(O4)C3C2=O)n1 (stereo not given)	nt	nt	nt	nt	nt	i
Cc1[nH]n(-c2cccc3ccccc23)c(=O)c1/C=N/c1sc2c(c1C#N)CCC2	i	i	i	i	11	i
CCC1=NN(C(=O)C(=O)Nc2ccc(Br)cc2)C(O)(C(F)(F)F)C1 (stereo not given)	6	i	i	i	i	i
COc1ccc(CCn2c(S)nc3ccccc3c2=O)cc1	i	i	i	i	8	i
COc1cc(C(=O)c2nccc3cc(OC)c(OC)cc23)c([N+](=O)[O-])cc1OC	i	i	i	5.9	i	i
Cc1ccc(Cl)c(OCCCCN(C)Cc2ccccc2)c1	i	i	-9.5	i	i	i
Cc1ccc(NC(=O)CCc2c[nH]c3ccccc23)nc1	i	i	i	i	i	i
COCCNC(=O)C(c1ccc(F)cc1)N(C(=O)CCC(=O)Nc1ccccn1)c1ccc(C)cc1 (stereo not given)	i	i	i	i	i	i
CS(=O)(=O)N(CC(=O)N1CCOCC1)c1cc(C(F)(F)F)ccc1Cl	i	i	i	7.3	i	i
COc1ccc(Cn2c(C(C)C)nc3sc4ccccc4c(=O)c3c2=O)cc1	i	i	i	i	i	i
Cc1cc(O)cc(C)c1NS(=O)(=O)c1ccc2ccccc2c1	i	i	-6.6	i	i	i
Nc1ncnc2c1ncn2[C@@H]1O[C@H](CNC(=O)[C@@H](N)Cc2ccc(C(F)(F)F)cc2)[C@@H](O)[C@H]1O	nt	nt	nt	nt	nt	i
CCc1cccc(N(C(=O)c2csnn2)C(C(=O)NC2CCCCC2)c2ccncc2)c1 (stereo not given)	i	i	i	i	i	i
Cc1cc(C)n(-c2ccc(C(=O)Nc3cccc(S(=O)(=O)N(C)C)c3)cc2)n1	i	i	i	i	i	i
COc1ccc(Br)cc1/C=N/N1CCN(Cc2ccccc2Cl)CC1	8	i	i	i	i	i
O=C1CC2(CCN1)CCN(Cc1ccccc1)CC2	nt	nt	nt	nt	nt	i
O=C(NCCC1CCCCN1S(=O)(=O)c1ccccc1)C(=O)NCc1ccncc1 (stereo not given)	i	i	i	i	i	i
O=C(COC(=O)C1CCC1)NCCc1ccc(Cl)cc1Cl	i	i	i	i	i	i
SMILES	KCNQ1 inh	KCNK9 inh	Kir21 block	hERG protect	KCNQ1 act	KCNK3 inh
O=C(CSc1nc2ccccc2c(=O)n1Cc1ccco1)NCc1ccccc1	i	i	i	i	i	i
COCCC(=O)N1CCC(C(=O)Nc2ccc(Oc3ccccc3)nc2)CC1	i	i	i	i	i	i
O=C(C[n+]1ccc(-c2cc(C(=O)Nc3cccc(C(F)(F)F)c3)c3ccccc3n2)cc1)c1cccc([N+](=O)[O-])c1	7	i	i	i	i	i
CCOc1ccc(OCCCCOc2ccccc2C(C)=O)cc1	7	i	i	i	i	i
Cc1cc(C)c2nc(N3CCC(C(=O)NCCCN4CC(C)CC(C)C4)CC3)sc2c1 (stereo not given)	i	i	-6.8	i	i	i
CCOc1nc(C)cc(C)c1S(=O)(=O)c1cccc(C)c1	i	i	i	i	i	nt
COc1cc(Cl)c(NC2=CC(=O)C(=O)c3ccccc32)c(OC)c1	nt	nt	nt	nt	nt	i
CCN(c1ccccc1)S(=O)(=O)c1ccc(NC(=S)NC(=O)c2ccc(Br)o2)cc1	i	i	i	10.9	12	i
CSc1nc2c(c(=O)[nH]1)C(c1ccc(F)cc1)CC(=O)N2 (stereo not given)	i	i	i	12	i	i

Screening results from PubChem.
